According to ChEMBL document CHEMBL3797062, “Diterpenes from the Trunk of Abies holophylla and Their Potential Neuroprotective and Anti-inflammatory Activities” (J Nat Prod, 2016):
Activity calls are given as the source filed them. The rule behind the calls is not given here.

Assays:
A549 = assay: Cytotoxicity in human A549 cells by SRB assay; assay type: functional, cell-based
[1] = Cytotoxicity in human HCT116 cells by SRB assay; assay type: functional, cell-based; conditions: HCT-116
[2] = Cytotoxicity in human SKOV3 cells by SRB assay; assay type: functional, cell-based; conditions: SK-OV-3
BV-2 = assay: (§1) Antiinflammatory activity in mouse BV2 cells assessed as inhibition of LPS-induced NO production after 24 hrs by Griess assay; assay type: functional, cell-based
How it was run: (§2)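 BV2 microglia seeded at 4 × 10^4 cells/well, given compound at various concentrations with LPS (100 ng/mL), incubated 24 h. Nitrite in the medium read with Griess reagent (0.1% N-1-naphthylethylenediamine dihydrochloride, 1% sulfanilamide in 5% phosphoric acid, equal volume of supernatant), absorbance at 570 nm after 10 min. Sodium nitrite standard curve. IC50 derived. L-NMMA positive control.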

C6 = assay: Neuroprotective activity in rat C6 cells assessed as induction of NGF release at 20 uM after 24 hrs by ELISA; assay type: functional
How it was run: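 C6 glioma cells seeded at 1 × 10^5 cells/well. After 24 h, treated with compound at 20 μM in serum-free DMEM for a further 24 h. NGF secreted into the conditioned medium quantified by ELISA and expressed as % of untreated control (100%). 6-Shogaol positive control. Means ± SD of three independent experiments run in triplicate.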

SK-MEL-2 = assay: Cytotoxicity in human SK-MEL-2 cells by SRB assay; assay type: functional, cell-based
[3] = Cytotoxicity in rat C6 cells assessed as cell viability at 20 uM after 24 hrs by MTT assay; assay type: cell-based; conditions: read-out: Activity
How it was run: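 C6 glioma cells seeded at 1 × 10^5 cells/well. After 24 h, switched to serum-free DMEM with compound at 20 μM for a further 24 h. Viability by MTT, expressed as % of untreated control. Means ± SD of three independent experiments.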

[4] = as §1; assay type: functional, cell-based; conditions: BV-2, 24 h; how it was run: as §2
[5] = Cytotoxicity in LPS-activated mouse BV2 cells assessed as cell viability at 20 uM after 24 hrs by MTT assay; assay type: cell-based; conditions: bv-2, 24 h
How it was run: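 Mouse microglial BV2 cells were seeded at 4 × 10^4 cells/well, treated with or without compound, stimulated with LPS (100 ng/mL), and incubated for 24 h. Viability was read by MTT assay, as the reduction of yellow MTT to purple formazan by viable cells.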

C6 (Rattus norvegicus) = assay: Neuroprotective activity in rat C6 glioma cells assessed as induction of NGF release at 20 uM for 24 hrs

SMILES | IC50 (A549) [µM] | IC50 [1] [µM] | IC50 [2] [µM] | inhibition (BV-2) | Activity (C6) [%] | IC50 (SK-MEL-2) [µM] | viability at 24 h, 20 µM [3] [%] | IC50 [4] [µM] | Activity [5] | Activity (C6 (Rattus norvegicus)) [%]
CO[C@@]1(C(C)C)C=C2[C@H](O)C[C@@H]3[C@](C)(CCC[C@@]3(C)C(=O)O)[C@H]2CC1 | > 10 | > 10 | > 10 | inactive | 169.4 | > 10 | 78.1 |  |  | 
CC(C)(O)[C@]12O[C@H]1C[C@@H]1[C@@]3(C)CCC[C@@](C)(C(=O)O)[C@@H]3CC[C@@]1(O)[C@H]2O | > 10 | > 10 | > 10 | inactive |  | > 10 |  |  |  | 
CC(C)c1ccc2c(c1)[C@H](O)C[C@H]1[C@](C)(C(=O)O)CCC[C@]21C | > 10 | > 10 | > 10 | inactive | 204.3 | > 10 | 101 |  |  | 
CC(C)(O)c1ccc2c(c1)C(=O)C[C@H]1[C@](C)(C(=O)O)CCC[C@]21C | > 10 | > 10 | > 10 | inactive | 161.7 | > 10 | 94.6 |  |  | 
CC(C)[C@@]12C=C3[C@H](O)C[C@H]4[C@](C)(C(=O)O)CCC[C@]4(C)[C@]3(CC1)OO2 | > 10 | > 10 | > 10 | inactive | 154.3 | > 10 | 127 |  |  | 
CC(C)[C@]12C=C3C(=O)C[C@H]4[C@](C)(C(=O)O)CCC[C@]4(C)[C@@]3(CC1)OO2 | > 10 | > 10 | > 10 |  |  | > 10 |  | 30.1 | Non-toxic | 
CC(C)[C@]12O[C@H]1CC1=C(CC[C@H]3[C@](C)(C(=O)O)CCC[C@]13C)[C@H]2O | > 10 | > 10 | > 10 | inactive |  | > 10 |  |  |  | 
CC(C)[C@]12O[C@H]1C[C@@H]1[C@@]3(C)CCC[C@@](C)(C(=O)O)[C@@H]3CC[C@@]1(O)[C@H]2O | > 10 | > 10 | > 10 | inactive |  | > 10 |  |  |  | 
CO[C@H]1C(=O)C2=C[C@@](O)(C(C)C)CC[C@@H]2[C@@]2(C)CCC[C@@](C)(C(=O)O)[C@H]12 | > 10 | > 10 | > 10 | inactive | 170.2 | > 10 | 96.2 |  |  | 
CO[C@@]1(C(C)C)C=C2C(=O)C[C@@H]3[C@](C)(CCC[C@@]3(C)C(=O)O)[C@H]2CC1 | > 10 | > 10 | > 10 | inactive |  | > 10 |  |  |  | 
CC(C)[C@]1(O)C=C2C(=O)C[C@@H]3[C@](C)(CCC[C@@]3(C)C(=O)O)[C@H]2CC1 | > 10 | > 10 | > 10 | inactive | 175.6 | > 10 | 94.5 |  |  | 
CC(C)c1ccc2c(c1)C(=O)C[C@H]1[C@](C)(C(=O)O)CCC[C@]21C | > 10 | > 10 | > 10 | inactive | 201.8 | > 10 | 104 |  |  | 
CC(C)C1=C[C@@]23CC[C@@H]4[C@](C)(CCC[C@@]4(C)C(=O)O)[C@H]2C[C@@H]1OO3 | > 10 | > 10 | > 10 | inactive | 153 | > 10 | 102 |  |  | 
CC(C)[C@]12C=C3[C@H](O)C[C@H]4[C@](C)(C(=O)O)CCC[C@]4(C)[C@@]3(CC1)OO2 | > 10 | > 10 | > 10 | inactive |  | > 10 |  |  |  | 
CC(C)c1ccc2c(c1)[C@H](O)C[C@H]1[C@](C)(CO)CCC[C@]21C | > 10 | > 10 | > 10 | inactive | 177.1 | > 10 | 89.3 |  |  | 
CC(=O)OC[C@]1(C)CCC[C@]2(C)c3ccc(C(C)(C)O)cc3CC[C@@H]12 | > 10 | > 10 | > 10 | inactive | 171.3 | > 10 | 85.5 |  |  | 
CC(C)c1ccc2c(c1)[C@H](O)C[C@H]1C(C)(C)CCC[C@]21C | > 10 | > 10 | > 10 | inactive |  | > 10 |  |  |  | 
CC(C)[C@@]12CC[C@@H]3[C@@]4(C)CCC[C@@](C)(C(=O)O)[C@@H]4CC(=O)[C@]3(O)[C@@H]1O2 | > 10 | > 10 | > 10 | inactive | 155 | > 10 | 91.4 |  |  | 
CO[C@]12C(=O)C[C@@H]3[C@](C)(CCC[C@@]3(C)C(=O)O)[C@H]1CC[C@@]1(C(C)C)O[C@@H]21 | > 10 | > 10 | > 10 | inactive |  | > 10 |  |  |  | 
COc1cc([C@@H]2c3cc4c(cc3[C@@H](O[C@@H]3O[C@@H]5CO[C@@H](C)O[C@H]5[C@H](O)[C@H]3O)[C@H]3COC(=O)[C@H]23)OCO4)cc(OC)c1O [ETOPOSIDE] | 1.4 | 1 | 2.6 |  |  | 1.5 |  |  |  | 
CC(C)[C@]12C=C3CC[C@H]4[C@](C)(C(=O)O)CCC[C@]4(C)[C@@]3(CC1)OO2 | > 10 | > 10 | > 10 |  | 175.9 | > 10 | 109 | 57.3 | Non-toxic | 
CC(C)c1ccc2c(c1)[C@@H](O)C[C@H]1[C@](C)(C(=O)O)CCC[C@]21C | > 10 | > 10 | > 10 | inactive | 165.1 | > 10 | 96.2 |  |  | 
CC(C)c1ccc2c(c1)CC[C@H]1[C@](C)(C(=O)O)CCC[C@]21C [DEHYDROABIETIC ACID] | > 10 | > 10 | > 10 | inactive | 170.2 | > 10 | 92.3 |  |  | 
CCCCC/C=C/C(=O)CCc1ccc(O)c(OC)c1 [SHOGAOL] |  |  |  |  |  |  | 119 |  |  | 141.8
CC(C)c1ccc2c(c1)[C@H](O)C[C@H]1[C@](C)(COC(=O)CCC(=O)O)CCC[C@]21C [ABIESADINE F] | > 10 | > 10 | > 10 | inactive | 142.2 | > 10 | 98.2 |  |  | 
CC(C)[C@]12O[C@H]1C[C@H]1C(=CC[C@@H]3[C@]1(C)CCC[C@@]3(C)C(=O)O)[C@H]2O | > 10 | > 10 | > 10 | inactive | 193.9 | > 10 | 73.1 |  |  | 
CC(C)C1=C[C@@]2(O)CC[C@@H]3[C@](C)(CCC[C@@]3(C)C(=O)O)[C@H]2CC1=O | > 10 | > 10 | > 10 |  | 166.1 | > 10 | 91.2 | 56.1 | Non-toxic | 
CC(C)(O)[C@]12O[C@H]1C[C@H]1C(=CC[C@@H]3[C@]1(C)CCC[C@@]3(C)C(=O)O)[C@H]2O | > 10 | > 10 | > 10 | inactive | 158.6 | > 10 | 92.5 |  |  | 
CC(C)(O)[C@]12O[C@H]1C[C@@H]1[C@@]3(C)CCC[C@@](C)(C(=O)O)[C@@H]3CC[C@@]13O[C@H]32 | > 10 | > 10 | > 10 | inactive |  | > 10 |  |  |  | 
CC(C)(O)c1ccc2c(c1)CC[C@H]1[C@](C)(C(=O)O)CCC[C@]21C | > 10 | > 10 | > 10 | inactive | 152.9 | > 10 | 94.3 |  |  | 
